# Assay results reported in ChEMBL document CHEMBL5576109, “Hydantoin derivative dimers as broad-spectrum antimicrobial agents against ESKAPE pathogens with enhanced killing rate and stability” (RSC Med Chem, 2024).
# Active and inactive are the calls of the source. The calls are words filed in the database; no cut-off is given here.
# Assays:
# [1] = tested on: Staphylococcus aureus; assay: Antibacterial activity against Staphylococcus aureus ATCC 29213 assessed as inhibition of bacterial growth by measuring fold increase in MIC measured after 16 to 18 hrs in presence of NaCl by TECAN SPARK microplate reader analysis; assay type: functional; settings: time 16-18 hrs
# Procedure, shortened: (§1)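 Salt/serum stability. Exponential-phase bacteria incubated 16–18 h with compound in medium supplemented with 10 mM NaCl, 10 mM KCl, 10 mM MgCl2, 10% DMEM or 10% FBS. Stability judged from the change in MIC.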
# [2] = tested on: Escherichia coli; assay: Antibacterial activity against Escherichia coli ATCC 25922 assessed as inhibition of bacterial growth by measuring fold increase in MIC measured after 16 to 18 hrs in presence of NaCl by TECAN SPARK microplate reader analysis; assay type: functional; settings: time 16-18 hrs; procedure, shortened: as §1
# [3] = tested on: Escherichia coli; assay: Antibacterial activity against Escherichia coli ATCC 25922 assessed as inhibition of bacterial growth by measuring fold increase in MIC measured after 16 to 18 hrs in presence of 10% FBS by TECAN SPARK microplate reader analysis; assay type: functional; settings: time 16-18 hrs; procedure, shortened: as §1
# [4] = tested on: Staphylococcus aureus; assay: Drug resistance, ratio of MIC for Staphylococcus aureus ATCC 29213 after 25 passages to MIC for Staphylococcus aureus ATCC 29213 after initial exposure; assay type: functional; settings: time 16 hrs
# Procedure, shortened: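 Serial passage resistance selection: after each broth MIC determination, bacteria from the 1/2 MIC well were withdrawn and diluted to 1 × 10^6 CFU/mL for the next MIC measurement. Repeated for 25 passages; MIC after passage 25 compared with the initial MIC.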
# [5] = tested on: Staphylococcus aureus; assay: Induction of cytoplasmic membrane depolarization in Staphylococcus aureus ATCC 29213 assessed as increase in fluorescence intensity by DiSC3(5) staining based analysis; assay type: functional, organism-based
# Procedure, shortened: (§2)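 Mid-log cells washed in 5 mM HEPES/5 mM glucose and resuspended at 10^6 CFU/mL in glucose/HEPES/100 mM KCl (1:1:1). DiSC3(5) added and fluorescence (Ex 622 / Em 670 nm) followed for 30 min at 37 °C until minimal. Compound then added and the fluorescence rise recorded.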
# [6] = tested on: Escherichia coli; assay: Induction of cytoplasmic membrane depolarization in Escherichia coli ATCC 25922 assessed as increase in fluorescence intensity by DiSC3(5) staining based analysis; assay type: functional, organism-based; procedure, shortened: as §2
# [7] = tested on: Escherichia coli; assay: Induction of ROS generation in Escherichia coli ATCC 25922 assessed as increase in fluorescence intensity incubated for 30 mins by DCFH-DA staining based analysis; assay type: functional, organism-based
# Procedure, shortened: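 Overnight 37 °C cultures washed three times and resuspended in PBS, diluted to OD600 0.1, and mixed with DCFH-DA (5 µM). Treated with a range of compound concentrations for 30 min at 37 °C in the dark. Fluorescence read at Ex 488 / Em 530 nm.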
# [8] = tested on: Escherichia coli; assay: Induction of morphological changes in Escherichia coli ATCC 25922 assessed as cell shrinkage at 8 time of MIC for 6 hrs by scanning electron microscopy; assay type: functional, organism-based
# Procedure, shortened: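 Mid-log cells exposed to compound for 6 h at 37 °C alongside untreated controls. Cells pelleted (3000 rpm, 15 min), washed four times in PBS, and fixed with 2.5% glutaraldehyde. Dehydrated through graded ethanol, critical-point dried and gold-coated, then imaged by SEM.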
smiles,measurement,setting,value
CCCCCCN1C(=O)[C@H](CCCCNC(=N)N)N(Cc2ccc(-c3ccc(CN4C(=O)N(CCCCCC)C(=O)[C@@H]4CCCCNC(=N)N)cc3)cc2)C1=O,fold change (FC),[1],1
same,fold change (FC),[2],1
same,fold change (FC),[3],1
same,Ratio,[4],<=4
same,Activity,[5],Dose-Dependent Effect
same,Activity,[6],Dose-Dependent Effect
same,Activity,[7],Dose-Dependent Effect
same,Activity,[8],Active
